Here are results for 2 molecules from ChEMBL document CHEMBL1153337, “Small molecule antagonists of the gonadotropin-releasing hormone (GnRH) receptor: structure-activity relationships of small heterocyclic groups appended to the 2-phenyl-4-piperazinyl-benzimidazole template” (Bioorg Med Chem Lett, 2009).

The target in one data set is CYP2C9 (Homo sapiens, UniProt P11712). Kind of data set: Inhibition of CYP2C9 at 3 uM. It counts as ADME.
The subject of data set [1] is Rattus norvegicus. Kind of data set: Change in serum leutinizing hormone level in orchidectomized rat at 30 mg/kg, po after 24 hrs relative to control. Type of data set: functional. Put shortly:
(§1)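 Orchidectomized rats (stable elevated LH after testosterone feedback removal), oral gavage 30 mg/kg in PEG 400 vs vehicle cohort, n = 6 per group; serum LH sampled over 24 h, relative LH with t = 0 set to 100; change = treated minus vehicle average.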

Data set [2] can be described thus: Oral bioavailability in orchidectomized Sprague-Dawley rat at 30 mg/kg after 1 day. It counts as ADME, organism-based. Conditions: male, in vivo. Put shortly:
(§2)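 Orchidectomized SD rats, single oral dose of 30 mg/kg in PEG 400; iv arm 1 mg/kg in 20% DMSO/PEG 200 for bioavailability; one-day PK study.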

Data set [3] relates to Rattus norvegicus. As to the kind of experiment: Change in serum leutinizing hormone level in orchidectomized rat at 30 mg/kg, po after 1 hr relative to control. Type of data set: functional. Put shortly: as §1
Data set [4] in a line: AUC (0 to alpha) in orchidectomized Sprague-Dawley rat at 30 mg/kg, po after 1 day. Type of data set: ADME, organism-based. Set-up: dose 30 mg/kg, route oral. As to conditions: male, plasma. Put shortly: as §2
Data set [5] can be described thus: Metabolic stability in rat liver microsomes assessed as half life. Type of data set: ADME, Microsome.
A short description of data set [6]: Solubility at pH 7.4. Type of data set: physicochemical. As to conditions: buffer.
Data set [7] can be described thus: Volume of distribution at steady state in orchidectomized Sprague-Dawley rat at 1 mg/kg, iv after 1 day. Conditions: male, in vivo, read-out: Vdss. Type of data set: ADME, organism-based. Set-up: dose 1 mg/kg, route intravenous. Put shortly: (§3)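 Orchidectomized SD rats, single iv dose of 1 mg/kg in 20% DMSO/PEG 200; one-day PK study.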
The target of the next data set is CYP3A4 (Homo sapiens, UniProt P08684). Kind of data set: Inhibition of CYP3A4 at 3 uM. Type of data set: ADME.
Chain of CYP3A4 (P08684 whole entry): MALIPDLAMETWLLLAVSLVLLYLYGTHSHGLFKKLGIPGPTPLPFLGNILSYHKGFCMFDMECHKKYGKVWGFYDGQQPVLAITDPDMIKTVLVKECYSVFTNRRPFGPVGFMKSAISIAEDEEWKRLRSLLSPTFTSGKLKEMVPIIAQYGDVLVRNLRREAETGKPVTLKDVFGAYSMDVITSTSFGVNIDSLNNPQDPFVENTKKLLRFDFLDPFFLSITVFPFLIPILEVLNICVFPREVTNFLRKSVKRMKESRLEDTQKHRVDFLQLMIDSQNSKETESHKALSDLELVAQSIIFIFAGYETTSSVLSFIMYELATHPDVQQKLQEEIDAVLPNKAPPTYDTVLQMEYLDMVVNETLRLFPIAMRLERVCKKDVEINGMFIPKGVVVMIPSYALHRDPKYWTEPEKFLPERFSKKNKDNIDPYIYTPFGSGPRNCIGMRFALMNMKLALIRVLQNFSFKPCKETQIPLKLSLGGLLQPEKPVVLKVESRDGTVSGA
Data set [8] in a line: Clearance in orchidectomized Sprague-Dawley rat at 1 mg/kg, iv after 1 day. Set-up: dose 1 mg/kg, route intravenous. As to conditions: male, in vivo. Type of data set: ADME, organism-based. Put shortly:
as §3

The subject of data set [9] is Rattus norvegicus. As to the kind of experiment: Change in serum leutinizing hormone level in orchidectomized rat at 30 mg/kg, po after 4 hrs relative to control. It counts as functional. Put shortly: as §1
Data set [10] concerns Rattus norvegicus. Kind of data set: Change in serum leutinizing hormone level in orchidectomized rat at 30 mg/kg, po after 6 hrs relative to control. It counts as functional. Put shortly: as §1
The target of data set [11] is T1, Gonadotropin-releasing hormone receptor (Rattus norvegicus, UniProt P30969).
T1 sequence (P30969 whole entry): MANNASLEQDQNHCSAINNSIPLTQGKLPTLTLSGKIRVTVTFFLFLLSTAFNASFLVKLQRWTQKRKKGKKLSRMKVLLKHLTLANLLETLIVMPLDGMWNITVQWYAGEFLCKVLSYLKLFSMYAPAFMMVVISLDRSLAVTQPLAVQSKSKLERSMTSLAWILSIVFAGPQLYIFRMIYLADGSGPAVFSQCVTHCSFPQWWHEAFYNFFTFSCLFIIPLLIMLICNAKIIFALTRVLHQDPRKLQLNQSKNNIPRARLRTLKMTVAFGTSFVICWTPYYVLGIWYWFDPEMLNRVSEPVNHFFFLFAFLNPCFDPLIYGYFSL
As to the kind of experiment: Displacement of [125I]-(D-Trp6)-GnRH from rat GnRH receptor. Put shortly: (§4)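 Competition binding at overexpressed human or rat GnRH receptors against 125I-(D-Trp6)-GnRH; IC50 averaged from two independent experiments run in triplicate.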
A general note: Displacement assays read how much labelled ligand stays bound in the presence of the test substance.

Data set [12] addresses T2, Gonadotropin-releasing hormone receptor (Homo sapiens, UniProt P30968).
T2 sequence (P30968 whole entry): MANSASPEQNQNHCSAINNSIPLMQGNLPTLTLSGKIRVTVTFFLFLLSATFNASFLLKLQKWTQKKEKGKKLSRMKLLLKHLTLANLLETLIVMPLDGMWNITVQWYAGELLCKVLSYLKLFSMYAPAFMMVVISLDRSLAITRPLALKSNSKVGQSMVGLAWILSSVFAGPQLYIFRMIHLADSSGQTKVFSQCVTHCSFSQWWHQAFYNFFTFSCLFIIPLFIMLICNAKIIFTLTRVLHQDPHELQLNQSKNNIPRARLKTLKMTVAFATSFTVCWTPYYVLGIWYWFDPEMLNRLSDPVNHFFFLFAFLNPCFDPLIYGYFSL
As to the kind of experiment: Antagonist activity at human recombinant GnRH receptor expressed in HEK293 cells assessed as reduction in (D-Trp6)-GnRH-stimulated IP production by whole cell assay. Type of data set: functional, cell-based. Put shortly:
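Whole-cell assay, cells stimulated with (D-Trp6)-GnRH; compound-driven reduction of inositol phosphate read as IC50.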

Data set [13] addresses T2, Gonadotropin-releasing hormone receptor. As to the kind of experiment: Displacement of [125I]-(D-Trp6)-GnRH from human GnRH receptor. Put shortly:
as §4

In data set [14] the test system is Rattus norvegicus. As to the kind of experiment: Change in serum leutinizing hormone level in orchidectomized rat at 30 mg/kg, po after 2 hrs relative to control. It counts as functional. Put shortly: as §1
Data set [15] is described as follows: Half life in orchidectomized Sprague-Dawley rat at 30 mg/kg, po after 1 day. Set-up: dose 30 mg/kg, route oral. As to conditions: male, in vivo. Type of data set: ADME, organism-based. Put shortly: as §2
Data set [16] can be described thus: Reduction in leutinizing hormone release in (D-Trp6)-GnRH-stimulated rat primary pituitary cells by RIA. Conditions: Pituitary gland cell. It counts as functional, cell-based. Put shortly: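 Primary rat pituitary cells stimulated with (D-Trp6)-GnRH; compound-driven reduction of LH release read as IC50.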
The nature of data set [17]: Half life in orchidectomized Sprague-Dawley rat at 1 mg/kg, iv after 1 day. Type of data set: ADME, organism-based. Further details: dose 1 mg/kg, route intravenous. As to conditions: male, in vivo. Put shortly:
as §3

Data set [18] has as its system Rattus norvegicus. Kind of data set: Change in serum leutinizing hormone level in orchidectomized rat at 30 mg/kg, po after 0.5 hrs relative to control. It counts as functional. Put shortly: as §1
The next data set addresses CYP2D6 (Homo sapiens, UniProt P10635). Kind of data set: Inhibition of CYP2D6 at 3 uM. It counts as ADME.
Data set [19] can be described thus: Half life in orchidectomized Sprague-Dawley rat at 20 mg/kg, po after 1 day. Type of data set: ADME, organism-based. Further details: dose 20 mg/kg, route oral. As to conditions: male, in vivo. Put shortly:
(§5)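 Orchidectomized SD rats, single oral dose of 20 mg/kg in 0.4 N HCl/2% TWEEN 80; iv arm 1 mg/kg in 20% DMSO/PEG 200 for bioavailability; one-day PK study.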

Data set [20] has as its system Rattus norvegicus. As to the kind of experiment: AUC (0 to alpha) in orchidectomized Sprague-Dawley rat at 20 mg/kg, po after 1 day. Type of data set: ADME, organism-based, Plasma. Set-up: dose 20 mg/kg, route oral. As to conditions: in vivo, 24 h. Put shortly:
as §5

For data set [21], the system named is Rattus norvegicus. As to the kind of experiment: Oral bioavailability in orchidectomized Sprague-Dawley rat at 20 mg/kg after 1 day. Type of data set: ADME, organism-based. Conditions: in vivo, 24 h. Put shortly:
as §5

SMILES strings stand for the structures. In brackets after ≈: the same amount, converted by molar mass. A value given as a limit tells only on which side of the number the result lay.

Chain of CYP2C9 (P11712 whole entry): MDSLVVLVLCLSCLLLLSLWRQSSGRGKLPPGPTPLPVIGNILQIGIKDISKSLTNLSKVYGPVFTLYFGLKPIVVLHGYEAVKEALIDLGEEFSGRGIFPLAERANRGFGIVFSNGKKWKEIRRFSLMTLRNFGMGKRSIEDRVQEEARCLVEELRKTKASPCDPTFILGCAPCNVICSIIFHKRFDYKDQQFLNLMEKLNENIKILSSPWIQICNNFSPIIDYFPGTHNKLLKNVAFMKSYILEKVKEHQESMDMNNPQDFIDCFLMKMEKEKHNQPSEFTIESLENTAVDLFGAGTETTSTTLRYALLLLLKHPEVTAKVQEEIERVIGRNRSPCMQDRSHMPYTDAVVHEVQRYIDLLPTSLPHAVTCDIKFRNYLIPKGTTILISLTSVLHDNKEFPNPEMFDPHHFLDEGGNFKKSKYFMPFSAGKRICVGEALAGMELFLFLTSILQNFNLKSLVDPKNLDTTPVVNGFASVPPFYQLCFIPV
Chain of CYP2D6 (P10635 whole entry): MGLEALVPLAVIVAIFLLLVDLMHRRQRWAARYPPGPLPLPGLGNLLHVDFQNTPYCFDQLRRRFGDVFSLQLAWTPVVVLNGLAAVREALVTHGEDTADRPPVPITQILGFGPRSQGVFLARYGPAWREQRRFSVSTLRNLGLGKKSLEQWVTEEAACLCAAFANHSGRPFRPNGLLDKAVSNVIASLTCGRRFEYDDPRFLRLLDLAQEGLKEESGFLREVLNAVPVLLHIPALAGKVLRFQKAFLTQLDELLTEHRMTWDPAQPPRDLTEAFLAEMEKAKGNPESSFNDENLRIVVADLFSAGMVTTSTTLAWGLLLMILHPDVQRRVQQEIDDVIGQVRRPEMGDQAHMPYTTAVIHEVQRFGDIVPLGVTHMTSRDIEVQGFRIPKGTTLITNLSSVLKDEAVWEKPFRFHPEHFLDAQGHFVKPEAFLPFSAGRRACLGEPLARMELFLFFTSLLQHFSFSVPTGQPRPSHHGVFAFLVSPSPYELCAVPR

The term inhibition denotes the share of the control response that was lost under treatment. A lower inhibition goes with little suppression. Broadly, the bioavailability is the share of a dose that reaches the circulation, judged against a reference dose that is usually intravenous. What is called AUC is concentration integrated over time. Read a low AUC as low exposure. The half-life is how long it takes for the measured level to halve. One may read the solubility as the dissolved amount per volume that the medium holds. A lower solubility goes with little dissolved substance. For orientation: clearance means the rate of elimination divided by the concentration. As a reminder, the IC50 is the concentration at which inhibition is half-maximal. In the case of `CCn1cnc(CN2CCN(c3cccc4[nH]c(-c5ccc(C(C)(C)C)cc5)nc34)CC2)c1C`, the results for the inhibition at 3 µM on CYP2C9, against CYP3A4 and against CYP2D6 were 27%, 73% and 14%, respectively. The Activity in the data set with Rattus norvegicus [1] is -3.5; in the data set with Rattus norvegicus [3] it was -18; with Rattus norvegicus [9] it was 14.5; with Rattus norvegicus [10] it was -32.3; in the data set on Rattus norvegicus [14], -52.8; in the data set with Rattus norvegicus [18] it was -0.2. In data set [2], this molecule returned a bioavailability of 93%. This molecule also gave an AUC at 24 h in [4] of 3440 ng·h/mL. The half-life in data set [5] was 21 min; in data set [15], 222 min; in data set [17], 18 min. Also, in [6], the solubility was > 100 µg/mL. Also, the Vd in data set [7] was 2.7 L/kg. This molecule also displayed a clearance in data set [8] of 134 mL/min/kg. Also, the IC50 was 24 nM in [11], 14 nM in data set [12], 7 nM in data set [13] and 200 nM in [16].

For the molecule `CCCn1cc(CN2CCN(c3cccc4[nH]c(-c5ccc(C(C)(C)C)cc5)nc34)CC2)nc1C`, the inhibition at 3 µM against CYP2C9 stood at 19%; at CYP3A4, 85%; on CYP2D6, 13%. Besides, the half-life was 25 min in [5], 174 min in [19] and 54 min in data set [17]. In [6], the concentration in solution (solubility) was 55 µg/mL (≈ 117 µM). Further, the Vd in [7] was found to be 0.2 L/kg. The IC50 in [11] was 41 nM; in data set [12], 43 nM; in [13], 18 nM; in [16] it was 240 nM. This molecule registered an AUC in the data set on Rattus norvegicus [20] of 3830 ng·h/mL. The molecule further yielded a F with Rattus norvegicus [21] of 100%.
